Measurements: ChEMBL document CHEMBL1152812, “Novel trans-2-aryl-cyclopropylamine analogues as potent and selective dipeptidyl peptidase IV inhibitors” (Bioorg Med Chem, 2009)
pIC50: −log10 of the molar value. Active and inactive are the calls of the source. The calls are words filed in the database; no cut-off is given here.

Tests used:
Dipeptidyl peptidase 2 = Dipeptidyl peptidase 2 (Homo sapiens, UniProt Q9UHL4); assay: Inhibition of human DPP2
Prolyl endopeptidase FAP = molecular target: T1, Prolyl endopeptidase FAP (Homo sapiens, UniProt Q12884); assay: Inhibition of human FAP
T1 sequence (Q12884 whole entry): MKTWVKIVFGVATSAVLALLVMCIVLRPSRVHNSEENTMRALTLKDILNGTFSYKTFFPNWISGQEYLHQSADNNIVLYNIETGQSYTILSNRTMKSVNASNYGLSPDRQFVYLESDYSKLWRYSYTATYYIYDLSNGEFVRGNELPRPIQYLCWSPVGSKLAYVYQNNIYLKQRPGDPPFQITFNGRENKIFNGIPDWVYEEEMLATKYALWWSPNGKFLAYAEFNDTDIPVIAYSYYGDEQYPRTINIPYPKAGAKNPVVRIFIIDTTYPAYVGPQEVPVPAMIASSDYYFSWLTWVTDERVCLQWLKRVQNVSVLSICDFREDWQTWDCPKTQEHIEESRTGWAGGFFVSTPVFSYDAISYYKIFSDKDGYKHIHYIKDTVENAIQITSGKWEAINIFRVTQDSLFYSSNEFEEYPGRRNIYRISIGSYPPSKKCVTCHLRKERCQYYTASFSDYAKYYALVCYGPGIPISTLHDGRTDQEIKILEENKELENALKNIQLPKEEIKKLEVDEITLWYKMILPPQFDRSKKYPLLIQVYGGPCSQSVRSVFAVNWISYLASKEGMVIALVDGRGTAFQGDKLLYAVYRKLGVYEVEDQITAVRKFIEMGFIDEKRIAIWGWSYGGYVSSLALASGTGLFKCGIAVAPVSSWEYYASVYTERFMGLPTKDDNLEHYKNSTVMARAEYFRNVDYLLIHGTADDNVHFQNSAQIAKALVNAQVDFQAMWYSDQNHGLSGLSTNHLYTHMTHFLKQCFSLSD

Homo sapiens [1] = species: Homo sapiens; assay: Selectivity for ratio of IC50 for human DPP4 to IC50 for human DPP8
Homo sapiens [2] = species: Homo sapiens; assay: Selectivity for ratio of IC50 for human DPP4 to IC50 for human DPP2
Homo sapiens [3] = species: Homo sapiens; assay: Selectivity for ratio of IC50 for human DPP4 to IC50 for human FAP
[4] = Plasma clearance in rat at 5 mg/kg, iv or 10 mg/kg, po; type: ADME, organism-based
Procedure, shortened: (§1)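 Rat pharmacokinetics after dosing at 5 mg/kg iv and 10 mg/kg po. Parameters derived: plasma clearance, oral Cmax, oral half-life, dose-normalised oral AUC and oral bioavailability (F).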

[5] = Cmax in rat at 10 mg/kg, po; type: ADME, organism-based; design: dose 10 mg/kg, route oral; settings: in vivo; procedure, shortened: as §1
[6] = Half life in rat at 10 mg/kg, po; type: ADME, organism-based; design: dose 10 mg/kg, route oral; settings: in vivo; procedure, shortened: as §1
[7] = Oral bioavailability in rat at 10 mg/kg, po; type: ADME, organism-based; settings: in vivo; procedure, shortened: as §1
hERG (KCNH2) = hERG (KCNH2) (Homo sapiens, UniProt Q12809); assay: Inhibition of human ERG at 10 uM
Procedure, shortened: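 hERG binding; percent inhibition at a test concentration of 10 µM.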

Rattus norvegicus [8] = assay: Inhibition of DPP4 in Wistar rat plasma at 10 mg/kg, po within 30 mins; type: functional; settings: 0.5 h
Procedure, shortened: (§2)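 Adult male Wistar rats (n = 4–6/group) given a single oral gavage of 10 mg/kg in 0.5% methyl cellulose. Tail-vein blood (25–50 µl) taken at timed points and plasma kept frozen. Plasma (10 µl) mixed with 150 µM Gly-Pro-AMC in 25 mM Tris-HCl pH 7.4, 140 mM NaCl, 10 mM KCl, 0.1% BSA. Fluorescence read at ex 390/em 460 nm. Activity in U/mL; mean ± SEM.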

Rattus norvegicus [9] = assay: Inhibition of DPP4 in Wistar rat plasma at 10 mg/kg, po after 24 hrs; type: functional, organism-based; design: dose 10 mg/kg; procedure, shortened: as §2
Mus musculus [10] = assay: Reduction in glucose excursion in C57BL/6J lean mouse at 1 mg/kg, po pretreated 30 mins before glucose challenge measured after 120 mins by oral glucose tolerance test relative to control; type: functional; design: scale not given: the % may be the effect or the level left
Procedure, shortened: (§3)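 Fasted overnight: adult male C57BL/6 mice (20–25 g, 6–8 weeks old, n = 6/group), grouped by tail-vein glucometer reading. Oral gavage of test agent in distilled water at −30 min (1, 3 or 10 mg/kg), then 3 g/kg oral glucose (400 mg/mL) at 0 min.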

Mus musculus [11] = assay: Reduction in glucose excursion in C57BL/6J lean mouse at 10 mg/kg, po pretreated 30 mins before glucose challenge measured after 120 mins by oral glucose tolerance test relative to control; type: functional; design: scale not given: the % may be the effect or the level left; procedure, shortened: as §3
Mus musculus [12] = assay: Reduction in glucose excursion in po dosed C57BL/6J lean mouse pretreated for 30 mins before glucose challenge measured after 120 mins by oral glucose tolerance test; type: functional, organism-based; procedure, shortened: as §3
Mus musculus [13] = assay: Reduction in glucose AUC in C57BL/6J diet-induced obese mouse at 1 mg/kg, po pretreated 30 mins before glucose challenge measured after 120 mins by oral glucose tolerance test relative to control; type: functional; design: scale not given: the % may be the effect or the level left
Procedure, shortened: (§4)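 Male C57BL/6j DIO mice (40–50 g, 27 weeks old, n = 6/group) fasted overnight and grouped by tail-vein glucometer reading. Test agent given by oral gavage in distilled water, then 3 g/kg glucose orally (400 mg/mL in water) 30 min later.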

Mus musculus [14] = assay: Reduction in glucose AUC in C57BL/6J diet-induced obese mouse at 3 mg/kg, po pretreated 30 mins before glucose challenge measured after 120 mins by oral glucose tolerance test relative to control; type: functional; design: scale not given: the % may be the effect or the level left; procedure, shortened: as §4
Mus musculus [15] = assay: Reduction in glucose AUC in C57BL/6J diet-induced obese mouse at 10 mg/kg, po pretreated 30 mins before glucose challenge measured after 120 mins by oral glucose tolerance test relative to control; type: functional; design: scale not given: the % may be the effect or the level left; procedure, shortened: as §4
[16] = molecular target: T2, Endothelin-converting enzyme 1 (Homo sapiens) (UniProt P42892); assay: Inhibition of ECE-1 at 10 uM
T2 sequence (whole entry): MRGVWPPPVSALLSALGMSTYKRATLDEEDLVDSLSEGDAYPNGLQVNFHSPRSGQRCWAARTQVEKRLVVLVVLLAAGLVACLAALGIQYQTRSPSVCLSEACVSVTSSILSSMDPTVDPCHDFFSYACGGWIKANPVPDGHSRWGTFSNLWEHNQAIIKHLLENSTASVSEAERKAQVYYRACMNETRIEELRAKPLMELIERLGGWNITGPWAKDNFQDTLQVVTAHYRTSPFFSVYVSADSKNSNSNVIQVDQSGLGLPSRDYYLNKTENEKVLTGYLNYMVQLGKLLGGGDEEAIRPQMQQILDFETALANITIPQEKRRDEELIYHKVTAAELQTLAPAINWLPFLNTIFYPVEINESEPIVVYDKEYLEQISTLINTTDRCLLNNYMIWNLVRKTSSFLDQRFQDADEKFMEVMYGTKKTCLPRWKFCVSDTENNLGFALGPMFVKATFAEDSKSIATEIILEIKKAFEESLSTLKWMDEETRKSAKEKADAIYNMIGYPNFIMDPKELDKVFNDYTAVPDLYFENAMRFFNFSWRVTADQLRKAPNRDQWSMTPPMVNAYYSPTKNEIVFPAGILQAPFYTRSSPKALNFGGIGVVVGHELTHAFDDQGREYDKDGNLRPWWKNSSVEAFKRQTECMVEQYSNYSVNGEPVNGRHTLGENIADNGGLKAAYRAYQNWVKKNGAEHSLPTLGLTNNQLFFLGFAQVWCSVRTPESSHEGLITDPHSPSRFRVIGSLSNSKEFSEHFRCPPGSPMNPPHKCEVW
Procedure, shortened: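 Part of a panel of 167 enzyme assays; percent inhibition at a test concentration of 10 µM.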

hERG (KCNH2), sequence (Q12809 whole entry): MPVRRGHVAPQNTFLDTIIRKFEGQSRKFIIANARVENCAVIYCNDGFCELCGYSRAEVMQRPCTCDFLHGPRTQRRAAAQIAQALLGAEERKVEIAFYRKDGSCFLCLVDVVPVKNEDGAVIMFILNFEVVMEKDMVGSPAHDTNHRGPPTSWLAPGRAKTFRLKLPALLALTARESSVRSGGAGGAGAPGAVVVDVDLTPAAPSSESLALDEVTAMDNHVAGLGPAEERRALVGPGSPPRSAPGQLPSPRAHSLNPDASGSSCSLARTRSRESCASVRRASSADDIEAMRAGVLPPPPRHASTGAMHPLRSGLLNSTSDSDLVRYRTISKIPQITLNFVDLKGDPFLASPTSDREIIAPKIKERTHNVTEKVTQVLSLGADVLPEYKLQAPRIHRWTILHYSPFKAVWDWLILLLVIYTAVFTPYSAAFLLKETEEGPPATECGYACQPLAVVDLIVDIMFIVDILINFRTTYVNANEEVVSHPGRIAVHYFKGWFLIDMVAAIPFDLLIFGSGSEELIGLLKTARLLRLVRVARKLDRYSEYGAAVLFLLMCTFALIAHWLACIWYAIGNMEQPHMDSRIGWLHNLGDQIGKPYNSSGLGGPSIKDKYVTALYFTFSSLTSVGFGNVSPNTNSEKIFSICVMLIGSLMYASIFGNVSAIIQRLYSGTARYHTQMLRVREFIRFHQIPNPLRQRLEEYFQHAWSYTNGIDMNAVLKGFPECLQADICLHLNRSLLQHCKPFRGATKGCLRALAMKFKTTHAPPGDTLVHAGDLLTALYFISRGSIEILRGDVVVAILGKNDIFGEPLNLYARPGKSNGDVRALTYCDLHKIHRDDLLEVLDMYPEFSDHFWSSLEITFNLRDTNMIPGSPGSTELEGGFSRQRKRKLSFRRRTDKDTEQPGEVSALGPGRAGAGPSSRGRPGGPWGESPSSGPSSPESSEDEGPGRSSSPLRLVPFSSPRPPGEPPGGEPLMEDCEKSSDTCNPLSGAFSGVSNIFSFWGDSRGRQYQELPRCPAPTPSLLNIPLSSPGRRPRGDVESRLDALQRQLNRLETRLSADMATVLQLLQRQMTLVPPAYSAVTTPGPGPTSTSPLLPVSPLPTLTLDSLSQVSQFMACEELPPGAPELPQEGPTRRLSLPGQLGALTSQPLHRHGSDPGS

pIC50 (Dipeptidyl peptidase 2): < 4.70
pIC50 (Prolyl endopeptidase FAP): < 4.70
Activity (Homo sapiens [1]): > 1300
Activity (Homo sapiens [2]): > 1300
Activity (Homo sapiens [3]): > 1300
clearance [4]: 22 mL/min/kg
Cmax [5]: 621 ng/mL
half-life [6]: 4.8 h
bioavailability [7]: 42%
inhibition [16]: 53%
SMILES: CC(C)(CC(=O)N[C@H]1C[C@@H]1c1cccc(Cl)c1)NCC(=O)N1C[C@@H](F)C[C@H]1C#N
inhibition at 10 µM (hERG (KCNH2)): 11%
inhibition in vivo at 10 mg/kg (Rattus norvegicus [8]): > 85%
Activity (Rattus norvegicus [9]): inactive
Activity (Mus musculus [10]): 50%
Activity (Mus musculus [11]): 73%
Activity (Mus musculus [12]): Dose-dependent effect
Activity (Mus musculus [13]): 72%
Activity (Mus musculus [14]): 98%
Activity (Mus musculus [15]): 83%
